# Laboratory results from ChEMBL document CHEMBL4346709, “Design and Optimization Leading to an Orally Active TTK Protein Kinase Inhibitor with Robust Single Agent Efficacy” (J Med Chem, 2019).
# Columns and labels:
# CAL-51 [1] = test: Antitumor activity against human CAL51 cells xenografted in CB17 SCID mouse assessed as tumor growth inhibition at 5 mg/kg, iv q4d and measured twice per week up to 31 days by caliper method relative to control; assay type: functional; settings: CAL-51, iv, 744 h, read-out: TGI
# [2] = Toxicity in CB17 SCID mouse xenografted with human CAL51 cells assessed as body weight loss at 5 mg/kg, iv q4d and measured up to 31 days relative to control; assay type: organism-based; settings: in vivo, 744 h
# [3] = Cmax in CB17 SCID mouse at 30 mg/kg, po; assay type: ADME, organism-based; design: dose 30 mg/kg, route oral; settings: in vivo
# Summary of the method: (§1)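 Oral PK in SCID mice at 30 mg/kg. Compound is formulated either in CMCT (0.5% CMC/0.25% tween-80) or in 5% TPGS, 10% captisol, 50 mM citrate buffer, depending on compound. Cmax and AUC are measured.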
# [4] = target: T1, Dual specificity protein kinase TTK (Homo sapiens, UniProt P33981); test: Inhibition of Kinase Tracer 236 binding to recombinant human full-length GST-tagged TTk expressed in baculovirus expression system measured after 1 hr by LanthaScreen Eu--kinase binding assay
# T1 sequence (P33981 whole entry): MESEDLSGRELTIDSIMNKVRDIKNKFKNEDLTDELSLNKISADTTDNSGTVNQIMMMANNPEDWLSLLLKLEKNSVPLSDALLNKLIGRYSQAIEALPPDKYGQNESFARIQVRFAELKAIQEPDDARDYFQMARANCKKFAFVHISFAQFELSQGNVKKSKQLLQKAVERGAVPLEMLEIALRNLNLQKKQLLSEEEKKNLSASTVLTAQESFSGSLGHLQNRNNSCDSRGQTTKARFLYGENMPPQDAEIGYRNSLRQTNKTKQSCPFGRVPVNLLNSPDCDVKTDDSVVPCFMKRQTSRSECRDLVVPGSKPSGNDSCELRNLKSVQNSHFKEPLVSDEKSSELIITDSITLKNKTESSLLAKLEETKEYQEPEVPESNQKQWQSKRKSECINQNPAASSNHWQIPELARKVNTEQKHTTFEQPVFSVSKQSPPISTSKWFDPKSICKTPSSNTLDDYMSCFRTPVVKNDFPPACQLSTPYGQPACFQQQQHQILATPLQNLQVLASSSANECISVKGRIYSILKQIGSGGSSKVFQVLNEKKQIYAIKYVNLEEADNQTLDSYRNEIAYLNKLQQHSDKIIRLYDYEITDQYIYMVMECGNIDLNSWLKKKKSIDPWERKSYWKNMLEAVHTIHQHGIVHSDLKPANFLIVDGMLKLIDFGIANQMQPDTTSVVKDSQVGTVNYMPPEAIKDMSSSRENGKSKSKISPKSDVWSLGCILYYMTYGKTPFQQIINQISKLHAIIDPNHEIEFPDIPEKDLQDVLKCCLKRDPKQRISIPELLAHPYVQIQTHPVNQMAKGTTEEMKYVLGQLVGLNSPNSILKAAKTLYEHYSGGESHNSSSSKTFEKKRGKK
# [5] = AUC in CB17 SCID mouse at 30 mg/kg, po; assay type: ADME, organism-based; settings: in vivo; summary of the method: as §1
# [6] = Metabolic stability in human liver S9 fraction assessed as parent compound remaining after 60 mins; assay type: ADME, subcellular; settings: read-out: Stability
# [7] = target: T1, Dual specificity protein kinase TTK; test: Inhibition of TTK autophosphorylation in human CAL51 cells by radioimmuno-precipitation assay; assay type: cell-based
# [8] = Cmax in rat at 10 mg/kg, po; assay type: ADME, organism-based; design: dose 10 mg/kg, route oral; settings: in vivo
# Summary of the method: (§2)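 Rat oral PK at 10 mg/kg. Compound is given as a solution in CMCT (0.5% CMC/0.25% tween-80) or formulated in 5% TPGS, 10% captisol, 50 mM citrate buffer. Cmax and AUC are recorded.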
# CAL-51 [9] = test: Antiproliferative activity against human CAL51 cells assessed as reduction in cell viability after 3 days by CellTiter-Glo reagent-based luminescent assay; assay type: functional; settings: CAL-51, 72 h
# [10] = AUC in rat at 10 mg/kg, po; assay type: ADME, organism-based; settings: in vivo; summary of the method: as §2
# [11] = Oral bioavailability in rat at 5 mg/kg; settings: in vivo
Structure (SMILES),IC50 [4] [nM],AUC [10] [µM·h],IC50 (CAL-51 [9]) [nM],other results
CC(=O)O[C@@]12CO[C@@H]1C[C@H](O)[C@@]1(C)C(=O)[C@H](O)C3=C(C)[C@@H](OC(=O)[C@H](O)[C@@H](NC(=O)OC(C)(C)C)c4ccccc4)C[C@@](O)([C@@H](OC(=O)c4ccccc4)[C@H]21)C3(C)C [DOCETAXEL ANHYDROUS],–,–,–,inhibition in vivo at 5 mg/kg (CAL-51 [1]): 61%; Activity [2]: 20%
COc1cc(N2CCN(C(=O)CO)CC2)ccc1Nc1nc(O[C@H]2CCOC(C)(C)C2)c2cc[nH]c2n1,1.3,9.5 to 9.52,37,Cmax [3]: 9.86 µM; AUC [5]: 17.6 µM·h; remaining at 1 h [6]: 79%; IC50 [7]: 16 nM; Cmax [8]: 2.53 µM
COc1cc(N2CCN(C3COC3)CC2)ccc1Nc1nc(O[C@H]2CCOC(C)(C)C2)c2cc[nH]c2n1,2.5,24,84,Cmax [3]: 11.8 µM; AUC [5]: 35.3 µM·h; remaining at 1 h [6]: 85%; IC50 [7]: 44 nM; Cmax [8]: 4.43 µM
COc1cc(C(=O)N(C)C)ccc1Nc1nc(OC(C)C)c2cc[nH]c2n1,3.2,–,1260,–
COc1cc(N2CCC(C)(O)CC2)ccc1Nc1nc(O[C@H]2CCOC(C)(C)C2)c2cc[nH]c2n1,–,11,71,–
CNC(=O)c1ccc(Nc2nc(OC3CCCC3)c3c(-c4ccc5nc(C)oc5c4)c[nH]c3n2)c(OC)c1,–,–,–,bioavailability [11]: 0.9%
CCOc1cc(C(=O)N(C)C)ccc1Nc1nc(O[C@H]2CC[C@@](C)(O)CC2)c2cc[nH]c2n1,–,–,26,–
COc1cc(N2CCOCC2)ccc1Nc1nc(O[C@H]2CCOC(C)(C)C2)c2cc[nH]c2n1,–,14.7,53,–
CN(C)C(=O)c1ccc(Nc2nc(O[C@H]3CC[C@@](C)(O)CC3)c3cc[nH]c3n2)c(OCC(F)(F)F)c1,–,16.1,15,–
C[C@@H](Oc1cc(C(=O)N(C)C)ccc1Nc1nc(O[C@H]2CC[C@@](C)(O)CC2)c2cc[nH]c2n1)C(F)(F)F,–,30,24,–
COc1cc(C(=O)N2CCOCC2)ccc1Nc1nc(O[C@H]2CCOC(C)(C)C2)c2cc[nH]c2n1,–,–,406,–

# Further lines, with some results ahead:
IC50 [4] [nM],AUC [10] [µM·h],Structure (SMILES),IC50 (CAL-51 [9]) [nM],other results
1,–,COc1cc(C(=O)N(C)C)ccc1Nc1nc(OC2CCOCC2)c2cc[nH]c2n1,198,–
1,30,COc1cc(C(=O)N(C)C)ccc1Nc1nc(O[C@H]2CCOC(C)(C)C2)c2cc[nH]c2n1,131,–
0.6,–,COc1cc(C(=O)N(C)C)ccc1Nc1nc(O[C@H]2CC[C@](C)(O)CC2)c2cc[nH]c2n1,69,–
1.3,–,COc1cc(C(=O)N(C)C)ccc1Nc1nc(OC2CCCC2)c2cc[nH]c2n1,497,–
7.2,–,COc1cc(C(=O)N(C)C)ccc1Nc1nc(OC2COC2)c2cc[nH]c2n1,1960,–
0.7,21.8,COc1cc(C(=O)N(C)C)ccc1Nc1nc(O[C@H]2CC[C@@](C)(O)CC2)c2cc[nH]c2n1,44,–
1.3,–,COc1cc(C(=O)N(C)C)ccc1Nc1nc(OC2CCCCC2)c2cc[nH]c2n1,190,–
